Assay results: ChEMBL document CHEMBL4196059, “Design, synthesis, and biological evaluation of stable β6.3-Helices: Discovery of non-hemolytic antibacterial peptides” (Eur J Med Chem, 2018)
Values after ≈ are worked out from the molar mass of the structure shown. Active and inactive are the calls of the source. The rule behind the calls is not given here. Residues, ends and D or L forms follow the SMILES beside them.

Legend:
[1] = Hemolytic activity against human RBC at 50 uM after 1 hr by Drabkin's assay relative to control; type: ADME, cell-based, Erythrocyte; conditions: human red blood cells (erythrocytes), read-out: Activity
[2] = Hemolytic activity against human RBC at 25 uM after 1 hr by Drabkin's assay relative to control; type: ADME, cell-based, Erythrocyte; conditions: human red blood cells (erythrocytes), read-out: Activity
[3] = Hemolytic activity against human RBC at 6.25 uM after 1 hr by Drabkin's assay relative to control; type: ADME, cell-based, Erythrocyte; conditions: human red blood cells (erythrocytes), read-out: Activity
Escherichia coli [4] = assay: Growth inhibition of Escherichia coli ATCC 25922 at 32 ug/ml after 18 hrs; type: functional; conditions: ATCC 25922, 18 h, read-out: GI
In short: (§1)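 Mid-log cultures were prepared as above and seeded at 5×10^5 CFU/mL with compound at a final 32 μg/mL, then held static at 37 °C for 18 h. Growth was read as OD600. Percent inhibition was calculated against media-only and bacteria-only controls on the same plate.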

Pseudomonas aeruginosa = assay: Growth inhibition of Pseudomonas aeruginosa ATCC 27853 at 32 ug/ml after 18 hrs; type: functional; conditions: ATCC 27853, 18 h, read-out: GI; in short: as §1
Staphylococcus aureus [5] = assay: Growth inhibition of methicillin-resistant Staphylococcus aureus ATCC 43300 at 32 ug/ml after 18 hrs; type: functional; conditions: ATCC 43300, 18 h, read-out: GI
In short: (§2)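 Mid-log cultures in cation-adjusted Mueller Hinton broth were added at 5×10^5 CFU/mL to wells at a final compound concentration of 32 μg/mL. Plates stood at 37 °C for 18 h. Growth was read by OD600, and % inhibition was computed against media-only and untreated-bacteria controls.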

[6] = Hemolytic activity against human RBC at 0.39 uM after 1 hr by Drabkin's assay relative to control; type: ADME, cell-based, Erythrocyte; conditions: human red blood cells (erythrocytes), read-out: Activity
Cryptococcus neoformans = assay: Growth inhibition of Cryptococcus neoformans H99 ATCC 208821 at 32 ug/ml after 24 hrs by resazurin dye-based microspectrophotometric assay; type: functional; conditions: var. grubii H99 ATCC 208821, 24 h, read-out: GI
In short: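 Yeasts were grown 3 days on YPD agar at 30 °C, suspended from five colonies and diluted in YNB broth to a final 2.5×10^3 CFU/mL. Compound at a final 32 μg/mL; incubated 24 h at 35 °C without shaking. C. albicans was read at OD530. C. neoformans was read as OD600–570 after resazurin (0.001% final) and a further 2 h at 35 °C. Fluconazole was the standard.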

[7] = Hemolytic activity against human RBC at 0.78 uM after 1 hr by Drabkin's assay relative to control; type: ADME, cell-based, Erythrocyte; conditions: human red blood cells (erythrocytes), read-out: Activity
Erythrocyte = assay: Hemolytic activity against human RBC after 1 hr by Drabkin's assay; type: ADME, cell-based
[8] = Hemolytic activity against human RBC at 3.125 uM after 1 hr by Drabkin's assay relative to control; type: ADME, cell-based, Erythrocyte; conditions: human red blood cells (erythrocytes), read-out: Activity
[9] = Hemolytic activity against human RBC at 1.56 uM after 1 hr by Drabkin's assay relative to control; type: ADME, cell-based, Erythrocyte; conditions: human red blood cells (erythrocytes), read-out: Activity
Acinetobacter baumannii [10] = assay: Growth inhibition of Acinetobacter baumannii ATCC 19606 at 32 ug/ml after 18 hrs; type: functional; conditions: ATCC 19606 = CIP 70.34 = JCM 6841, 18 h, read-out: GI; in short: as §1
Candida albicans = assay: Growth inhibition of Candida albicans ATCC 90028 at 32 ug/ml after 24 hrs by OD530 light-scattering microspectrophotometric method; conditions: ATCC 90028, 24 h, read-out: GI
Lipid bilayer [11] = assay: Binding affinity to POPC vesicles by surface plasmon resonance spectroscopy
In short: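 SPR on a dextran chip carrying immobilized POPC liposomes, with running buffer of 10 mM HEPES and 100 mM KCl at pH 7.4. Peptides in PBS were flowed at 25 μL/min at 10–1000 μM, with reference-subtracted response units. KD and Rmax were fitted from maximum response versus concentration. Regeneration used 20 mM CHAPS followed by fresh liposomes.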

[12] = Induction of pore formation in DOPC vesicles at 20 uM after 3 hrs by carboxyfluorescein dye leakage assay; conditions: in the assay text read “after 3 mins” for “after 3 hrs”
In short: (§3)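 POPC or DOPC liposomes were hydrated in 10 mM HEPES, 100 mM KCl, pH 7.4, containing 50 mM carboxyfluorescein. Size was checked by dynamic light scattering, and vesicles were used at 2.2×10^10 per mL. Peptide at 20 μM was equilibrated with vesicles for 3 min, and dye leakage was measured.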

Klebsiella pneumoniae [13] = assay: Growth inhibition of multidrug-resistant Klebsiella pneumoniae ATCC 700603 at 32 ug/ml after 18 hrs; type: functional; conditions: ATCC 700603, 18 h, read-out: GI; in short: as §2
[14] = Hemolytic activity against human RBC at 12.5 uM after 1 hr by Drabkin's assay relative to control; type: ADME, cell-based, Erythrocyte; conditions: human red blood cells (erythrocytes), read-out: Activity
Lipid bilayer [15] = assay: Induction of pore formation in POPC vesicles at 20 to 100 uM after 3 mins by carboxyfluorescein dye leakage assay
[16] = Induction of pore formation in DOPC vesicles at 20 uM after 3 mins by carboxyfluorescein dye leakage assay
Klebsiella pneumoniae [17] = assay: Antibacterial activity against multidrug-resistant Klebsiella pneumoniae ATCC 700603 after 18 hrs by non-binding surface 96-well plate-based method; type: functional; conditions: ATCC 700603, 18 h
In short: (§4)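 Strains grown in cation-adjusted Mueller Hinton broth at 37 °C for 12 h, diluted 40-fold and regrown 1.5–3 h to mid-log. Inoculum was 5×10^5 CFU/mL in 12-point dose response, in non-binding surface or polystyrene plates, in duplicate. Plates stood at 37 °C for 18 h. MIC was read by OD600.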

Staphylococcus aureus [18] = assay: Antibacterial activity against methicillin-resistant Staphylococcus aureus ATCC 43300 after 18 hrs by polystyrene 96-well plate-based method; type: functional; conditions: ATCC 43300, 18 h; in short: as §4
Escherichia coli [19] = assay: Antibacterial activity against Escherichia coli ATCC 25922 after 18 hrs by polystyrene 96-well plate-based method; type: functional; conditions: ATCC 25922, 18 h; in short: as §4
Acinetobacter baumannii [20] = assay: Antibacterial activity against Acinetobacter baumannii ATCC 19606 after 18 hrs by non-binding surface 96-well plate-based method; type: functional; conditions: ATCC 19606 = CIP 70.34 = JCM 6841, 18 h; in short: as §4
Klebsiella pneumoniae [21] = assay: Antibacterial activity against multidrug-resistant Klebsiella pneumoniae ATCC 700603 after 18 hrs by polystyrene 96-well plate-based method; type: functional; conditions: ATCC 700603, 18 h; in short: as §4
Acinetobacter baumannii [22] = assay: Antibacterial activity against Acinetobacter baumannii ATCC 19606 after 18 hrs by polystyrene 96-well plate-based method; type: functional; conditions: ATCC 19606 = CIP 70.34 = JCM 6841, 18 h
In short: (§5)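 Cultured in cation-adjusted Mueller Hinton broth at 37 °C for 12 h, diluted 40-fold and grown 1.5–3 h to mid-log. Seeded at 5×10^5 CFU/mL over a 12-point dose response in non-binding surface and polystyrene 96-well plates, duplicates (n=2). Incubated static at 37 °C for 18 h. MIC read from OD600 light scattering; colistin and vancomycin as standards.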

[23] = Hemolytic activity against human RBC; type: ADME, cell-based, Erythrocyte; conditions: human red blood cells (erythrocytes)
Escherichia coli [24] = assay: Antibacterial activity against Escherichia coli ATCC 25922 after 18 hrs by non-binding surface 96-well plate-based method; type: functional; conditions: ATCC 25922, 18 h; in short: as §5
Lipid bilayer [25] = assay: Induction of pore formation in POPC vesicles at 20 uM after 3 hrs by carboxyfluorescein dye leakage assay; conditions: in the assay text read “after 3 mins” for “after 3 hrs”; in short: as §3
Staphylococcus aureus [26] = assay: Antibacterial activity against methicillin-resistant Staphylococcus aureus ATCC 43300 after 18 hrs by non-binding surface 96-well plate-based method; type: functional; conditions: ATCC 43300, 18 h; in short: as §4

| SMILES | hemolysis at 1 h, 50 µM [1] [%] | hemolysis at 1 h, 25 µM [2] [%] | hemolysis at 1 h, 6.25 µM [3] [%] | inhibition of growth at 32 µg/mL (Escherichia coli [4]) [%] | inhibition of growth at 32 µg/mL (Pseudomonas aeruginosa) [%] | inhibition of growth at 32 µg/mL (Staphylococcus aureus [5]) [%] | hemolysis at 1 h, 0.39 µM [6] [%] | inhibition of growth at 32 µg/mL (Cryptococcus neoformans) [%] | hemolysis at 1 h, 0.78 µM [7] [%] | Activity (Erythrocyte) | hemolysis at 1 h, 3.125 µM [8] [%] | hemolysis at 1 h, 1.56 µM [9] [%] | inhibition of growth at 32 µg/mL (Acinetobacter baumannii [10]) [%] | inhibition of growth at 32 µg/mL (Candida albicans) [%] | Kd (Lipid bilayer [11]) [µM] | Rmax (Lipid bilayer [11]) | inhibition of growth at 32 µg/mL (Klebsiella pneumoniae [13]) [%] | hemolysis at 1 h, 12.5 µM [14] [%] | other results |
| --- | --- | --- | --- | --- | --- | --- | --- | --- | --- | --- | --- | --- | --- | --- | --- | --- | --- | --- | --- |
| CC(C)(C)OC(=O)[C@@H]1CCCN1C(=O)N1CCCN1C(=O)[C@@H]1CCCN1C(=O)N1CCCN1C(=O)[C@@H]1CCCN1C(=O)N1CCCN1C(=O)[C@@H]1CCCN1C(=O)N1CCCN1C(=O)[C@@H]1CCCN1C(=O)N1CCCN1C(=O)[C@@H]1CCCN1C(=O)N1CCCN1C(=O)[C@@H]1CCCN1C(=O)N1CCCN1C(=O)[C@@H]1CCCN1C(=O)N1CCCN1C(=O)OCc1ccccc1 | -0.73 | -0.41 | -0.37 | -1.93 | -6.76 | 20.5 | 0.08 | -8.19 | 0.04 | Dose-dependent effect | -0.12 | -0.24 | 15.9 | 5.75 | 2580 | 2640 | -1.93 | -0.04 | Activity [12]: inactive |
| O=C(NCCO)[C@@H]1CCCN1C(=O)N1CCCN1C(=O)[C@@H]1CCCN1C(=O)N1CCCN1C(=O)[C@@H]1CCCN1C(=O)N1CCCN1C(=O)[C@@H]1CCCN1C(=O)N1CCCN1C(=O)[C@@H]1CCCN1C(=O)N1CCCN1C(=O)[C@@H]1CCCN1C(=O)N1CCCN1C(=O)[C@@H]1CCCN1C(=O)N1CCCN1C(=O)[C@@H]1CCCN1C(=O)N1CCCN1C(=O)OCc1ccccc1 | -0.04 | -0.04 | -0.11 | 11.3 | -2.74 | 11.8 | -0.04 | -4.06 | 0.15 | Dose-dependent effect | 0.15 | 0.02 | 36.2 | 4.99 | 373 | 601 | 11.3 | -0.04 | Activity (Lipid bilayer [15]): inactive; Activity [16]: 13% |
| CC(C)C[C@@H](NC(=O)[C@H](C)NC(=O)CNC(=O)[C@@H](NC=O)C(C)C)C(=O)N[C@@H](C)C(=O)N[C@@H](C(=O)N[C@H](C(=O)N[C@@H](C(=O)N[C@@H](Cc1c[nH]c2ccccc12)C(=O)N[C@H](CC(C)C)C(=O)N[C@@H](Cc1c[nH]c2ccccc12)C(=O)N[C@H](CC(C)C)C(=O)N[C@@H](Cc1c[nH]c2ccccc12)C(=O)N[C@H](CC(C)C)C(=O)N[C@@H](Cc1c[nH]c2ccccc12)C(=O)NCCO)C(C)C)C(C)C)C(C)C (HELM PEPTIDE1{[O=C[*:2]].V.G.A.[dL].A.[dV].V.[dV].W.[dL].W.[dL].W.[dL].W.[OCCN[*:1]]}$$$$V2.0) | 48.5 | 52.8 | 87.2 | 11.1 | -6.36 | 24.9 | 5.43 | -0.81 | 59.4 | Dose-dependent effect | 84.7 | 74.8 | 6.51 | 8.67 | – | – | 11.2 | 66.1 | MIC (Klebsiella pneumoniae [17]): > 50 µg/mL; MIC (Staphylococcus aureus [18]): 25 to 50 µg/mL (≈ 13.3 to 26.6 µM); MIC (Escherichia coli [19]): > 50 µg/mL; MIC (Acinetobacter baumannii [20]): > 50 µg/mL; MIC (Klebsiella pneumoniae [21]): > 50 µg/mL; MIC (Acinetobacter baumannii [22]): > 50 µg/mL; HC50 [23]: 5 µM; MIC (Escherichia coli [24]): > 50 µg/mL; Activity (Lipid bilayer [25]): 100%; MIC (Staphylococcus aureus [26]): > 50 µg/mL |
